The record followed here is ChEMBL document CHEMBL1135426, “Synthesis, receptor potency, and selectivity of halogenated diphenylpiperidines as serotonin 5-HT2A ligands for PET or SPECT brain imaging” (J Med Chem, 2002).

Test [1] has as its target T1, Adrenergic receptor alpha-1 (Rattus norvegicus, UniProt P15823+P23944+P43140).
T1 sequence (P15823 whole entry): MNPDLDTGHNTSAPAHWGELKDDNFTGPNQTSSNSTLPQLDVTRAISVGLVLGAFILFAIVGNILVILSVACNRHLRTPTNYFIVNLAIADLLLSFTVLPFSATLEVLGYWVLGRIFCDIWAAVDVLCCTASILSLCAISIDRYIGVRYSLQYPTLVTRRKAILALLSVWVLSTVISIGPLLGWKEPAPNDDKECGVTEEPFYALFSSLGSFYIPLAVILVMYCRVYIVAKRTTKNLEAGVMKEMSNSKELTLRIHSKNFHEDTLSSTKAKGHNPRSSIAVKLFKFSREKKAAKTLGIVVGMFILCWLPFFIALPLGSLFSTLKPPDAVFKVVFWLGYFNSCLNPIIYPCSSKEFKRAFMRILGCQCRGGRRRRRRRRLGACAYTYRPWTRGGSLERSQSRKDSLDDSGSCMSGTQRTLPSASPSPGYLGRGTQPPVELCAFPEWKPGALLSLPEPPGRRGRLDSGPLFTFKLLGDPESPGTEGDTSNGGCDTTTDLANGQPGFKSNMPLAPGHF
T1 sequence (P23944 whole entry): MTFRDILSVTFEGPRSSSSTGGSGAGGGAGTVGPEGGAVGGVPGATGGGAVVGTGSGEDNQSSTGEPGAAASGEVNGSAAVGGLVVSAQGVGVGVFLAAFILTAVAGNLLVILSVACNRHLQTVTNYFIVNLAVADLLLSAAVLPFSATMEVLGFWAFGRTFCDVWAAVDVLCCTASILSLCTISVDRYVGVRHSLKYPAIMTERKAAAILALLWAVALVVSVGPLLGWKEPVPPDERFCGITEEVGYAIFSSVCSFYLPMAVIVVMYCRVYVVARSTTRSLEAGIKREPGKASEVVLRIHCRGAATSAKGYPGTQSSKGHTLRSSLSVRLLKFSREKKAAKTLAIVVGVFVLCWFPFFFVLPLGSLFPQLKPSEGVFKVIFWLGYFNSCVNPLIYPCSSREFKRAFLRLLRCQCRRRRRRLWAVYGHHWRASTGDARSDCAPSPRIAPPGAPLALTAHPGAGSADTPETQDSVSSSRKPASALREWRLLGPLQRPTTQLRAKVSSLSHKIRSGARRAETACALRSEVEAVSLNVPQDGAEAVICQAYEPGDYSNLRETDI
T1 sequence (P43140 whole entry): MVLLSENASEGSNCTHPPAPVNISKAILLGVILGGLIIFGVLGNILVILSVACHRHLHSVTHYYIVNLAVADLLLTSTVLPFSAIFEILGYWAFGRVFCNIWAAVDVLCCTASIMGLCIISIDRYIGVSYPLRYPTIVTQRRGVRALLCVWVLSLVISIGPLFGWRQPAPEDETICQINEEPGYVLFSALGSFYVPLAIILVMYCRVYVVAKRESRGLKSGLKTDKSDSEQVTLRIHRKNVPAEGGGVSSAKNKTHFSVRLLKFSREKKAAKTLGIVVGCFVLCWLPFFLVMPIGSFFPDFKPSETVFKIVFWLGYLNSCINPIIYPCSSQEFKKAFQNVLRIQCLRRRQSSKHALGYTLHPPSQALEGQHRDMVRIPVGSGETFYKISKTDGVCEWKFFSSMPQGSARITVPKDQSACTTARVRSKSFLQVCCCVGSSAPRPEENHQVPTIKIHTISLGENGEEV
As to the kind of experiment: Binding affinity at Alpha-1 adrenergic receptor using rat forebrain cells with prazosin (0.20 nM) as radioligand and […] as blank agent.

Test [2] addresses T1, Adrenergic receptor alpha-1. As to the kind of experiment: Binding affinity (Ki) at Alpha-1 adrenergic receptor using rat forebrain cells with prazosin (0.20 nM) as a radioligand and […] as a blank agent.
Test [3] shares this target. Kind of test: Binding affinity (Ki) at Alpha-1 adrenergic receptor using rat brain cells with prazosin (0.20 nM) as a radioligand and […] as a blank agent. Format: cell-based. Put shortly: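 Whole rat brain homogenate (excluding cerebellum) incubated with 0.20 nM [3H]prazosin, 30 °C, 30 min. Nonspecific binding defined with 2 µM phentolamine. Filtration harvest, tritium counted by scintillation. Screened at 1 and 10 µM; ≥6 concentrations if ≥30% inhibition at 1 µM. IC50 from curve fit, converted to Ki by Cheng-Prusoff using the radioligand Kd.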

One may read the Ki as a measure of affinity in units of concentration, obtained from inhibition or displacement. The low end stands for tighter binding, the high end for weaker binding. The compound `OC(c1ccc(F)cc1)C1CCN(CCc2ccc(F)cc2)CC1` (stereo unspecified) returned a Ki in test [1] of 0.303 µM.
In the case of `O=C(c1ccc(F)cc1)C1CCN(CCc2ccc(I)cc2)CC1`, the Ki in test [2] is 0.0261 µM.
Turning to `O=C(c1ccc(F)cc1)C1CCN(CCc2ccc(F)cc2)CC1`, the Ki in test [1] was found to be 0.0336 µM.
Compound `O=C(c1ccc(F)cc1)C1CCN(CCc2cccc(I)c2)CC1` yielded a Ki in test [3] of 0.00492 µM.
In test [1], `O=C(c1ccc(F)cc1)C1CCN(CCc2ccccc2I)CC1` gave a Ki of 0.0248 µM.
On to `OC(c1ccc(F)cc1)C1CCN(CCc2ccccc2I)CC1` (stereo unspecified), for which, in test [2], the Ki stood at 0.108 µM.
